From PubChem BioAssay
Compounds with a hit are over-represented: about 2.2% of the library has one in this group of screens.
rCAG binder = r(CAG) repeat RNA binding. TO-PRO-1 dye displacement fluorescence. AID 651821. inhibition, % at 3 µM. actives 1.3% (n = 370,000);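 active = inhibition above the plate cutoff, the mean of all test compounds on that plate plus 3 SD, cut at about 35% in these data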;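 note: 0% = DMSO alone and 100% = 100 µM mitoxantrone as full dye displacement; higher means more dye released from RNA so lower well fluorescence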
ARFGAP1 inh = rat ARFGAP1 inhibition. Q62848. Arfgap1-stimulated ARF1 GTP hydrolysis, GDP FP detection. inhibition, % at 16.5 µM. actives 0.26% (n = 360,000). AID 651572;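 active = inhibition above a per-plate limit, mean inhibition of low control wells plus 3 SD, cut at about 25% in these data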;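 note: 0% = DMSO wells with enzyme and 100% = wells lacking Arfgap1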
Target sequence (Q62848 1-136 limits assumed): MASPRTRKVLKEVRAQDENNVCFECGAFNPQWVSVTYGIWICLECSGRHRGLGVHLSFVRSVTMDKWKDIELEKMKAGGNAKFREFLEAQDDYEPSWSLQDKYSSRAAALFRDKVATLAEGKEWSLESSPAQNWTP
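material = rat Arfgap1 catalytic domain, aa 1-136 | also added = human ARF1(Δ1-17)-GTP substrate | compound dosing = one concentration, 16.5 µM, DMSO 1.26% | times = GTP hydrolysis reaction 2 h at 25 °C | measured by = FP, GDP Alexa 633 tracer displaced from anti-GDP antibody, 620/688 nm | evaluation = percent inhibition of Arfgap1-stimulated GTP hydrolysis | replication = single well per compound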
NadD block = NadD (S. aureus) enzyme inhibition; purified NadD enzyme, colorimetric absorbance read-out; inhibition, % at 20 µM; actives 0.78% (n = 360,000); AID 602399; in the data active = inhibition above about 26%
ASAP1 inh = inhibitors of human ASAP1 ArfGAP activity. ASAP1-stimulated ARF1 GTP hydrolysis, GDP FP detection. inhibition, % at 16.5 µM. actives 0.19% (n = 360,000). AID 624377; in the data active = inhibition above about 25%;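 note: 0% = vehicle with enzyme and substrate and 100% = no enzyme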
Target sequence (Q9ULH1 325-724 limits assumed): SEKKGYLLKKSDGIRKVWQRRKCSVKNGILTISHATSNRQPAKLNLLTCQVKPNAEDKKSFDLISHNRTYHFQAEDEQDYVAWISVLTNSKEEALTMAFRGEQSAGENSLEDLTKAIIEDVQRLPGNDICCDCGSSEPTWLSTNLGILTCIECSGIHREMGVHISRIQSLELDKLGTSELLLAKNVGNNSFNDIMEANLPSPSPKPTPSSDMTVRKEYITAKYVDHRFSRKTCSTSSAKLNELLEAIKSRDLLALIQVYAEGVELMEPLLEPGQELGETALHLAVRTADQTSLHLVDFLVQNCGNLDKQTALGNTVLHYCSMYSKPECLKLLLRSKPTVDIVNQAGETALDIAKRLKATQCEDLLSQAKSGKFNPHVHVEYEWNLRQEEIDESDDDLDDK
rCAG bind conf = r(CAG) RNA repeat binding, confirmation. AID 652065. inhibition, % at 3 µM. shares compounds with rCAG binder. actives 70% (n = 4,300). TO-PRO-1 dye displacement fluorescence;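 active = inhibition above a per-plate cutoff, the mean inhibition of sample wells plus 3 SD, cut at about 35% in these data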;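 note: loss of TO-PRO-1 fluorescence as compound displaces dye from 1x1 AA loop RNA; 0% = DMSO only wells and 100% = 100 µM mitoxantrone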
DNA CAG counter = disrupts DNA CAG TO-PRO-1 complex, flagging rCAG hits; shares compounds with rCAG binder; d(CAG) DNA oligo TO-PRO-1 dye displacement, fluorescence; inhibition, % at 3 µM; actives 94% (n = 4,300);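 active = inhibition above its plate's cutoff, the mean test-well inhibition plus 3 SD, cut at about 4.8% in these data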;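 note: 0% = DNA dye mix with DMSO and 100% = 100 µM mitoxantrone; hits displace the dye from DNA and so lower well fluorescence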
* hit, by the source's call; . = no result shown.

SMILES | rCAG binder | ARFGAP1 inh | NadD block | ASAP1 inh | rCAG bind conf | DNA CAG counter
COCc1[nH]nc2c1C(c1ccc(F)cc1)N(Cc1ccccc1)C2=O (stereo not drawn) | 1.4 | -20.0 | . | -10.9 | . | .
O=C(NC(Cc1ccccc1)C(=O)O)/C(=C/c1cccc([N+](=O)[O-])c1)NC(=O)c1cccc(Br)c1 (stereo not drawn) | 48.1* | -0.8 | 1.6 | -10.2 | 50.7* | 15.7*
O=S(=O)(CC1NCc2cc(F)ccc21)NCCc1ccccc1 (stereo not drawn) | 7.6 | . | . | . | . | .
O=C1c2ccccc2-c2n[nH]c(=O)c3ccc(N4CCCCC4)c1c23 | 37.2* | 9.1 | 14.4 | -7.5 | 12.7 | 6.8*
COC(=O)C1=C(C)N(Cc2cccc(C(F)(F)F)c2)C(=NCc2ccc(C(F)(F)F)cc2)NC1c1ccc(F)cc1 (stereo not drawn) | 7.1 | 19.7 | . | 4.9 | . | .
CC(C)(C)S(=O)(=O)N1Cc2cc(CO)ccc2[C@H]1CCO | 13.4 | 6.4 | . | -25.6 | . | .
O=C(O)c1cc(NN=C2c3ccccc3-c3ccccc32)ccc1Cl | 92.6* | -13.4 | 5.7 | 0.5 | 80.7* | 50.1*
COc1cc(C#Cc2c(-c3cncn3C)n(C)c3ccc(Br)cc23)cc(OC)c1 | 12.4 | 14.7 | 17.2 | 13.6 | . | .
COc1cccc(C(=O)N/N=C/c2cn[nH]c2-c2ccc(OC)cc2OC)c1 | -2.6 | 13.9 | 2.9 | 3.4 | . | .
Cc1ccc(-n2c(Cc3cccs3)nnc2SCC(=O)Nc2cccc3ccccc23)cc1 | 6.6 | . | . | . | . | .
O=C(Nc1ccc(O)cc1C(=O)O)c1ccc2c(c1)C(=O)N(Cc1ccco1)C2=O | 72.8* | -5.3 | -1.4 | -4.4 | 86.3* | 50.0*
Cc1cc(OCC(=O)NCc2cccnc2)c2c(C)c(C)c(=O)oc2c1 | -0.8 | 2.8 | -2.4 | -2.3 | . | .
Nc1nonc1-n1nnc(C(=O)N/N=C/c2cccnc2)c1CSC1=NCCS1 | 2.1 | -1.4 | -6.1 | 1.3 | . | .
CC(=O)NS(=O)(=O)c1ccc(N=c2ssc3c2-c2ccc(C)cc2NC3(C)C)cc1 | 61.4* | -9.8 | 8.6 | -10.8 | 52.1* | 21.0*
O=[N+]([O-])c1cc2no[n+]([O-])c2cc1N1CCCCC1 | 44.0* | 3.8 | 18.3 | 6.2 | 6.7 | 3.4
O=C(O)c1ccc(COc2ccccc2/C=C2\NC(=O)N(Cc3ccccc3)C2=O)cc1 | 42.7* | 7.8 | 1.0 | -4.1 | 45.6* | 10.6*
O=C(O)c1ccc(COc2ccccc2/C=C2\NC(=O)N(Cc3ccccc3F)C2=O)cc1 | 42.4* | -4.8 | 21.2 | 2.5 | 44.9* | 13.7*
CCOC(=O)C1Nc2ccc(C(=O)O)cc2C2C=CCC12 (stereo not drawn) | 61.1* | -3.4 | 4.5 | -6.0 | 23.2 | 5.4*
CC(=O)N1CCc2cc(Br)c(S(=O)(=O)NCc3ccc(Cl)cc3)cc21 | 2.0 | . | . | . | . | .
COc1ccc(-n2c(O)c(/C=N/NS(=O)(=O)c3ccc(C)c([N+](=O)[O-])c3)c3ccccc3c2=O)cc1OC | 37.4* | 4.2 | 18.9 | 3.8 | 56.6* | 25.5*
OC[C@@H]1CN(Cc2ccco2)C[C@H](n2cnc3c(N4CCN(c5ccccc5)CC4)ncnc32)O1 | 2.4 | -3.1 | 2.2 | 13.2 | . | .
N#Cc1c(SCC(=O)Nc2nncs2)sc2c(O)cc(=O)[nH]c12 | 62.3* | 8.2 | 0.5 | -0.2 | 43.8* | 15.5*
CCCCCN1CCCCC(NC(=O)C(C)(C)C)C1=O (stereo not drawn) | -0.6 | . | . | . | . | .
CCCc1cc(=O)oc2c(CN3CCCC3)c(O)ccc12 | 1.3 | -11.9 | -0.2 | -10.2 | . | .
O=C(NCCCCO)c1c(-c2ccccc2)oc2c1C(OCCCCCO)CCC2 (stereo not drawn) | -0.5 | -1.9 | -1.7 | -3.3 | . | .
SMILES | rCAG binder | ARFGAP1 inh | NadD block | ASAP1 inh | rCAG bind conf | DNA CAG counter
CCN(CCNC(=O)[C@H]1C=C(OC)C(=O)C[C@H](c2ccccc2)[C@H]1C)C(C)=O | 2.6 | . | . | . | . | .
CC(C)C1Nc2ccc(C(=O)O)cc2C2C=CCC21 (stereo not drawn) | 55.8* | 0.6 | 0.9 | -11.6 | 28.6 | 7.3*
CC(C)(C)OC(=O)n1cc(-c2ccccc2)c2c(-c3ccccc3)c(O)ccc21 | 4.8 | . | . | . | . | .
Cc1nn(-c2ccccc2)c2sc(-c3n[nH]c(=S)o3)cc12 | 65.2* | -3.0 | 2.4 | 2.8 | 32.1 | 8.0*
COc1cccc(CNC(=O)[C@H]2CCCN2C(=O)[C@H]2CCCN2C(=O)c2cccc(F)c2)c1 | 0.4 | -6.4 | . | -9.9 | . | .
Cc1cc(=O)[nH]c(SCC(=O)Nc2ccc(F)cc2)c1C#N | 4.8 | -4.0 | -4.0 | 4.5 | . | .
Cc1cc(OCC(=O)NC(Cc2ccc(Cl)cc2)C(=O)O)c2c(C)cc(=O)oc2c1 (stereo not drawn) | 21.5 | 4.5 | 6.1 | 6.2 | . | .
CCc1ccc2[nH]c3nc(N/N=C/c4ccc(O)cc4O)nnc3c2c1 | 56.8* | -1.8 | 39.3* | 8.3 | 34.6* | 22.3*
Cc1cc(C)cc(N(CC(=O)Nc2ccc(C(F)(F)F)cc2)S(=O)(=O)c2c(C)[nH]c(=O)[nH]c2=O)c1 | 49.2* | 6.7 | 3.5 | 5.2 | 51.7* | 16.4*
C/C(=N\NC(=O)c1ccccc1O)C1C(=O)c2ccccc2C1=O | 71.8* | 3.6 | 2.9 | -49.9 | 64.4* | 17.7*
COc1ccc(/C=C/C(=O)Nc2ccc(S(=O)(=O)N3CCOCC3)cc2)c(OC)c1 | 10.3 | 9.2 | -1.8 | 15.0 | . | .
C[C@H](CO)N1C[C@H](C)[C@@H](CN(C)C(=O)Nc2ccccc2)OCc2cn(nn2)CCCC1=O | 1.0 | -6.8 | . | -10.3 | . | .
O=C(C[C@H]1CC[C@@H](NC(=O)C2CC2)[C@@H](CO)O1)NCc1ccccc1Cl | 1.8 | 9.8 | . | 8.6 | . | .
CCN(C(=O)CSc1nnc(-c2cccs2)n1CC)C1CCS(=O)(=O)C1 (stereo not drawn) | 3.9 | 5.0 | 2.3 | -7.4 | . | .
COc1ccccc1OCC(=O)Nc1cc(NC(=O)COc2ccccc2OC)cc(C(=O)O)c1 | 45.6* | 5.2 | -3.7 | -4.2 | 11.1 | 1.8
O=C(O)c1ccc(N=NNc2cccc([N+](=O)[O-])c2)cc1 | 6.7 | 6.8 | -2.8 | -6.5 | . | .
CSC1=NSC2=NC(=O)/C(=C\c3ccc(OC(=O)c4ccco4)cc3)C(=N)N12 | 37.7* | -3.8 | 13.0 | 2.7 | 42.8* | 13.3*
COc1ccc([N+](=O)[O-])cc1-c1[nH]c(-c2ccc(C(=O)O)cc2)nc1-c1ccccc1 | 54.8* | -3.2 | 2.9 | -0.5 | 48.3* | 15.8*
COC(=O)[C@H](C(C)C)N(CCCc1cn(CC2CCCCC2)nn1)S(=O)(=O)c1ccccc1Br | 3.2 | . | . | . | . | .
N#C/C(=C\c1ccccc1)C(=O)NNS(=O)(=O)c1cccc([N+](=O)[O-])c1 | 36.5* | -3.7 | 5.7 | 7.8 | 6.9 | 1.8
